≈ marks a conversion by molar mass, not a printed value.
Experiments:
Type in all cases: functional
Escherichia coli = experiment: In vitro minimum inhibitory concentration required to inhibit growth of Escherichia coli.
How it was run: (§1)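 Broth microdilution per NCCLS; E. coli 51A0150 (poultry lung) and P. multocida 59A0067 (turkey). Overnight BHI plate colonies suspended in saline to OD625 0.09 (0.5 McFarland), diluted 1:100 in BHI broth; final ~5×10^5 cfu/mL against 2-fold serial dilutions in BHI broth.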

Pasteurella multocida [1] = experiment: Effective dose required to inhibit Pasteurella multocida infection model in mouse by subcutaneous administration
How it was run: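 Mice infected intranasally with P. multocida (respiratory disease model); drug given subcutaneously 0.5 h post-infection at 5–80 mg/kg. ED50 derived from number of surviving mice 4 days after infection.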

Pasteurella multocida [2] = experiment: Minimum inhibitory concentration required to inhibit growth of Pasteurella multocida in vitro by microdilution method.; how it was run: as §1
[3] = Pasteurella multocida, sc, read-out: ED50
[4] = Pasteurella multocida, read-out: MIC

| Compound | MIC (Escherichia coli; Escherichia coli) [µg/mL] | MIC (Pasteurella multocida [2]; [4]) [µg/mL] | MIC (Escherichia coli) [µg/mL] | MIC (Pasteurella multocida [2]) [µg/mL] | ED50 (Pasteurella multocida [1]; [3]) [mg/kg] | ED50 (Pasteurella multocida [1]) [mg/kg] |
| --- | --- | --- | --- | --- | --- | --- |
| CC[C@H]1OC(=O)[C@H](C)[C@@H](O[C@H]2C[C@@](C)(OC)[C@](O)(CSCCO)[C@H](C)O2)[C@H](C)[C@@H](O[C@@H]2O[C@H](C)C[C@H](N(C)C)[C@H]2O)[C@](C)(O)C[C@@H](C)CN[C@H](C)[C@@H](O)[C@]1(C)O | 25 (≈ 30.3 µM) | 0.39 (≈ 0.473 µM) | – | – | > 40 | – |
| CC[C@H]1OC(=O)[C@H](C)[C@@H](O[C@H]2C[C@@](C)(OC)[C@@](O)(CN)[C@H](C)O2)[C@H](C)[C@@H](O[C@@H]2O[C@H](C)C[C@H](N(C)C)[C@H]2O)[C@](C)(O)C[C@@H](C)CN[C@H](C)[C@@H](O)[C@]1(C)O | 6.25 (≈ 8.18 µM) | 0.39 (≈ 0.51 µM) | – | – | 30 | – |
| CC[C@H]1OC(=O)[C@H](C)[C@@H](O[C@H]2C[C@@](C)(OC)[C@@](O)(CN(C)CCO)[C@H](C)O2)[C@H](C)[C@@H](O[C@@H]2O[C@H](C)C[C@H](N(C)C)[C@H]2O)[C@](C)(O)C[C@@H](C)CN[C@H](C)[C@@H](O)[C@]1(C)O | 1.56 (≈ 1.9 µM) | 0.1 (≈ 0.122 µM) | – | – | 12 | – |
| CC[C@H]1OC(=O)[C@H](C)[C@@H](O[C@H]2C[C@@](C)(OC)[C@@](O)(CN3CCOCC3)[C@H](C)O2)[C@H](C)[C@@H](O[C@@H]2O[C@H](C)C[C@H](N(C)C)[C@H]2O)[C@](C)(O)C[C@@H](C)CN[C@H](C)[C@@H](O)[C@]1(C)O | 3.13 (≈ 3.75 µM) | 0.2 (≈ 0.24 µM) | – | – | 49 | – |
| CC[C@H]1OC(=O)[C@H](C)[C@@H](O[C@H]2C[C@@](C)(OC)[C@@](O)(Cn3ccnc3)[C@H](C)O2)[C@H](C)[C@@H](O[C@@H]2O[C@H](C)C[C@H](N(C)C)[C@H]2O)[C@](C)(O)C[C@@H](C)CN[C@H](C)[C@@H](O)[C@]1(C)O | 3.13 (≈ 3.84 µM) | 0.2 (≈ 0.245 µM) | – | – | 20 | – |
| CC[C@H]1OC(=O)[C@H](C)[C@@H](O[C@H]2C[C@@](C)(OC)[C@@](O)(CNCC(F)(F)F)[C@H](C)O2)[C@H](C)[C@@H](O[C@@H]2O[C@H](C)C[C@H](N(C)C)[C@H]2O)[C@](C)(O)C[C@@H](C)CN[C@H](C)[C@@H](O)[C@]1(C)O | 1.56 (≈ 1.84 µM) | < 0.1 | – | – | 46 | – |
| CC[C@H]1OC(=O)[C@H](C)[C@@H](O[C@H]2C[C@@](C)(OC)[C@@](O)(CN(C)CC)[C@H](C)O2)[C@H](C)[C@@H](O[C@@H]2O[C@H](C)C[C@H](N(C)C)[C@H]2O)[C@](C)(O)C[C@@H](C)CN[C@H](C)[C@@H](O)[C@]1(C)O (stereo in doubt; 8i) | – | – | 0.78 (≈ 0.968 µM) | < 0.1 | – | 7.2 |

Second part, led by results:

| MIC (Escherichia coli; Escherichia coli) [µg/mL] | MIC (Pasteurella multocida [2]; [4]) [µg/mL] | MIC (Escherichia coli) [µg/mL] | MIC (Pasteurella multocida [2]) [µg/mL] | Compound | ED50 (Pasteurella multocida [1]; [3]) [mg/kg] | ED50 (Pasteurella multocida [1]) [mg/kg] |
| --- | --- | --- | --- | --- | --- | --- |
| 0.39 (≈ 0.492 µM) | 0.05 (≈ 0.0631 µM) | – | – | CC[C@H]1OC(=O)[C@H](C)[C@@H](O[C@H]2C[C@@](C)(OC)[C@](O)(CN(C)C)[C@H](C)O2)[C@H](C)[C@@H](O[C@@H]2O[C@H](C)C[C@H](N(C)C)[C@H]2O)[C@](C)(O)C[C@@H](C)CN[C@H](C)[C@@H](O)[C@]1(C)O | 5.9 | – |
| 0.39 (≈ 0.492 µM) | < 0.1 | – | – | CC[C@H]1OC(=O)[C@H](C)[C@@H](O[C@H]2C[C@@](C)(OC)[C@@](O)(CN(C)C)[C@H](C)O2)[C@H](C)[C@@H](O[C@@H]2O[C@H](C)C[C@H](N(C)C)[C@H]2O)[C@](C)(O)C[C@@H](C)CN[C@H](C)[C@@H](O)[C@]1(C)O | 9.9 | – |
| 0.39 (≈ 0.469 µM) | < 0.1 | – | – | CC[C@H]1OC(=O)[C@H](C)[C@@H](O[C@H]2C[C@@](C)(OC)[C@@](O)(CN3CCCCC3)[C@H](C)O2)[C@H](C)[C@@H](O[C@@H]2O[C@H](C)C[C@H](N(C)C)[C@H]2O)[C@](C)(O)C[C@@H](C)CN[C@H](C)[C@@H](O)[C@]1(C)O | 40 | – |
| 0.2 (≈ 0.249 µM) | 0.05 (≈ 0.0622 µM) | – | – | CC[C@H]1OC(=O)[C@H](C)[C@@H](O[C@H]2C[C@@](C)(OC)[C@@](O)(CNC3CC3)[C@H](C)O2)[C@H](C)[C@@H](O[C@@H]2O[C@H](C)C[C@H](N(C)C)[C@H]2O)[C@](C)(O)C[C@@H](C)CN[C@H](C)[C@@H](O)[C@]1(C)O | 20 | – |
| 0.39 (≈ 0.477 µM) | 0.1 (≈ 0.122 µM) | – | – | CC[C@H]1OC(=O)[C@H](C)[C@@H](O[C@H]2C[C@@](C)(OC)[C@@](O)(CNCC3CC3)[C@H](C)O2)[C@H](C)[C@@H](O[C@@H]2O[C@H](C)C[C@H](N(C)C)[C@H]2O)[C@](C)(O)C[C@@H](C)CN[C@H](C)[C@@H](O)[C@]1(C)O | 5.7 | – |
| 0.39 (≈ 0.484 µM) | 0.1 (≈ 0.124 µM) | – | – | CCCNC[C@@]1(O)[C@H](C)O[C@@H](O[C@H]2[C@H](C)[C@@H](O[C@@H]3O[C@H](C)C[C@H](N(C)C)[C@H]3O)[C@](C)(O)C[C@@H](C)CN[C@H](C)[C@@H](O)[C@](C)(O)[C@@H](CC)OC(=O)[C@@H]2C)C[C@@]1(C)OC | 12 | – |
| 0.78 (≈ 0.956 µM) | 0.05 (≈ 0.0613 µM) | – | – | CC[C@H]1OC(=O)[C@H](C)[C@@H](O[C@H]2C[C@@](C)(OC)[C@@](O)(Cn3ccnn3)[C@H](C)O2)[C@H](C)[C@@H](O[C@@H]2O[C@H](C)C[C@H](N(C)C)[C@H]2O)[C@](C)(O)C[C@@H](C)CN[C@H](C)[C@@H](O)[C@]1(C)O | 23 | – |
| 0.78 (≈ 0.953 µM) | 0.1 (≈ 0.122 µM) | – | – | CC[C@H]1OC(=O)[C@H](C)[C@@H](O[C@H]2C[C@@](C)(OC)[C@@](O)(CN(C)C3CC3)[C@H](C)O2)[C@H](C)[C@@H](O[C@@H]2O[C@H](C)C[C@H](N(C)C)[C@H]2O)[C@](C)(O)C[C@@H](C)CN[C@H](C)[C@@H](O)[C@]1(C)O | 17 | – |
| 0.39 (≈ 0.476 µM) | < 0.1 | – | – | CCCCNC[C@@]1(O)[C@H](C)O[C@@H](O[C@H]2[C@H](C)[C@@H](O[C@@H]3O[C@H](C)C[C@H](N(C)C)[C@H]3O)[C@](C)(O)C[C@@H](C)CN[C@H](C)[C@@H](O)[C@](C)(O)[C@@H](CC)OC(=O)[C@@H]2C)C[C@@]1(C)OC | 23 | – |
| 0.39 (≈ 0.484 µM) | – | – | 0.1 (≈ 0.124 µM) | CC[C@H]1OC(=O)[C@H](C)[C@@H](O[C@H]2C[C@@](C)(OC)[C@@](O)(CN(C)CC)[C@H](C)O2)[C@H](C)[C@@H](O[C@@H]2O[C@H](C)C[C@H](N(C)C)[C@H]2O)[C@](C)(O)C[C@@H](C)CN[C@H](C)[C@@H](O)[C@]1(C)O (stereo in doubt; 10g) | < 5 | – |
